What was measured:
SAOS-2 = assay: Antitumor activity against p53 deficient human Saos2 cells after 72 hrs by MTT assay; format: functional, cell-based; settings: SAOS-2, 72 h
Method in brief: (§1)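 Cells seeded at 5-6 × 10⁴ per well and cultured 24 h, then exposed to a range of compound concentrations in triplicate wells; vehicle control 0.1% DMSO. After 72 h, MTT (5 mg/mL solution) added, plate shaken 1 min, then incubated 4 h at 37 °C. Formazan dissolved in DMSO and absorbance read at 570 nm. Drug-free wells served as blanks. IC50 = 50% growth inhibition.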

U2OS [1] = assay: Antitumor activity against human U2OS cells expressing wild type p53 after 72 hrs by MTT assay; format: functional, cell-based; method in brief: as §1
[2] = target: Tumour suppressor p53/oncoprotein Mdm2 (Homo sapiens, UniProt Q00987); assay: Inhibition of Mdm2-p53 protein interaction preincubated for 1 hr by fluorescence polarization assay
U2OS [3] = assay: Ratio of nutlin-3a IC50 to compound IC50 for human U2OS cells expressing wild type p53; format: functional

Sequence of Tumour suppressor p53/oncoprotein Mdm2 (P04637 whole entry): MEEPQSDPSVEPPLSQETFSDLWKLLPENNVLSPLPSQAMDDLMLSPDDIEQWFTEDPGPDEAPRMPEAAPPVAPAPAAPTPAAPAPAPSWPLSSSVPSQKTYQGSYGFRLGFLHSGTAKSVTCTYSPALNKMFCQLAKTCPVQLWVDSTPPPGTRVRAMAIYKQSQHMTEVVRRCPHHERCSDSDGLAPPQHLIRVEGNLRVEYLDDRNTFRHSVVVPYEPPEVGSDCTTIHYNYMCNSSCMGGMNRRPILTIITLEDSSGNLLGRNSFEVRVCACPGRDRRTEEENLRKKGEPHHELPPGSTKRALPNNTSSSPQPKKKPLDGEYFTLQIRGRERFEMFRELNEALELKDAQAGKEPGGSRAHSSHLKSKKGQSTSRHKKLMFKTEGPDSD
Sequence of Tumour suppressor p53/oncoprotein Mdm2 (Q00987 whole entry): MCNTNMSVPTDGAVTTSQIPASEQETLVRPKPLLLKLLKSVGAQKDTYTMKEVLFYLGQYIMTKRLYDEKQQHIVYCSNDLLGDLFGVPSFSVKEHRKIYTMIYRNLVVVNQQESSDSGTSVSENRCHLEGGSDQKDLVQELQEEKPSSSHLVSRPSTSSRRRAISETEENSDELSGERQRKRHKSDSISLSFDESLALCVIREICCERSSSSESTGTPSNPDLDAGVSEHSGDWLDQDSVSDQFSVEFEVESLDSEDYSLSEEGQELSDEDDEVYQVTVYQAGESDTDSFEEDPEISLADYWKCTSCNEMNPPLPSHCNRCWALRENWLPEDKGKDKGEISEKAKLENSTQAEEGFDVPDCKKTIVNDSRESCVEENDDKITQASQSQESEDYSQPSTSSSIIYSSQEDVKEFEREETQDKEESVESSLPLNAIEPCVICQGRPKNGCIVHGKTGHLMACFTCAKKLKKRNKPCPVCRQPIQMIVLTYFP

Question: With `CCCCNc1ccc2c(c1)NC(=S)C(c1ccc(Cl)cc1)N(C(C(=O)OC)c1ccc(Cl)cc1)C2=O` (configuration not stated) as the compound, how does the IC50 (SAOS-2) read?
Answer: 27.9 µM

Question: And the IC50 (U2OS [1])?
Answer: > 100 µM

Question: And the Ki [2]?
Answer: 49.6 µM

Question: With `COC(=O)C(c1ccc(Cl)cc1)N1C(=O)c2ccc(NCc3ccc(Cl)cc3)cc2NC(=S)C1c1ccc(Cl)cc1` (configuration not stated) as the compound, how does the IC50 (SAOS-2) read?
Answer: 13.3 µM

Question: What about the IC50 (U2OS [1]) of the same compound?
Answer: 20.9 µM

Question: What about the Ki [2] of the same compound?
Answer: > 100 µM

Question: How did the IC50 (SAOS-2) turn out when `COC(=O)C(c1ccc(Cl)cc1)N1C(=O)c2ccc(NCc3ccc4ccccc4c3)cc2NC(=S)C1c1ccc(Cl)cc1` (configuration not stated) was run?
Answer: 91.7 µM

Question: What about the IC50 (U2OS [1]) of the same compound?
Answer: > 100 µM

Question: What about the Ki [2] of the same compound?
Answer: > 100 µM

Question: With `COC(=O)C(c1ccc(Cl)cc1)N1C(=O)c2ccc(NCc3ccc(F)cc3)cc2NC(=S)C1c1ccc(Cl)cc1` (configuration not stated) as the compound, how does the IC50 (SAOS-2) read?
Answer: 9.81 µM

Question: And the IC50 (U2OS [1])?
Answer: 30.6 µM

Question: And the Ki [2]?
Answer: 1.71 µM

Question: How did the IC50 (SAOS-2) turn out when `COC(=O)C(c1ccc(Cl)cc1)N1C(=O)c2ccc(NCc3ccccc3)cc2NC(=S)C1c1ccc(Cl)cc1` (configuration not stated) was run?
Answer: 17.8 µM

Question: What about the IC50 (U2OS [1]) of the same compound?
Answer: > 100 µM

Question: And the Ki [2]?
Answer: 2.26 µM

Question: `COC(=O)C(c1ccc(Cl)cc1)N1C(=O)c2ccc(NCC3CCCCC3)cc2NC(=S)C1c1ccc(Cl)cc1` (configuration not stated) was tested. Which IC50 (SAOS-2) did it give?
Answer: 72.2 µM

Question: What about the IC50 (U2OS [1]) of the same compound?
Answer: > 100 µM

Question: And the Ki [2]?
Answer: > 100 µM

Question: For `CCCCCNc1ccc2c(c1)NC(=S)C(c1ccc(Cl)cc1)N(C(C(=O)OC)c1ccc(Cl)cc1)C2=O` (configuration not stated), which IC50 (SAOS-2) is on record?
Answer: 20.7 µM

Question: What about the IC50 (U2OS [1]) of the same compound?
Answer: > 100 µM

Question: And the Ki [2]?
Answer: 15 µM

Question: Which IC50 (SAOS-2) does the source give for `COC(=O)C(c1ccc(Cl)cc1)N1C(=O)c2ccccc2NC(=O)C1c1ccc(Cl)cc1` (configuration not stated) here?
Answer: 5.58 µM

Question: And the IC50 (U2OS [1])?
Answer: 13.9 µM

Question: What about the Ki [2] of the same compound?
Answer: 10.6 µM

Question: Which IC50 (SAOS-2) does the source give for `COC(=O)C(c1ccc(Cl)cc1)N1C(=O)c2ccc(NCC(C)(C)C)cc2NC(=S)C1c1ccc(Cl)cc1` (configuration not stated) here?
Answer: 2.19 µM

Question: And the IC50 (U2OS [1])?
Answer: 18 µM

Question: And the Ki [2]?
Answer: > 100 µM

Question: With `COc1ccc(C2=N[C@@H](c3ccc(Cl)cc3)[C@@H](c3ccc(Cl)cc3)N2C(=O)N2CCNC(=O)C2)c(OC(C)C)c1` [NUTLIN-3] as the compound, how does the IC50 (SAOS-2) read?
Answer: 54.4 µM

Question: And the IC50 (U2OS [1])?
Answer: 24.6 µM

Question: Which results are given for `CCCNc1ccc2c(c1)NC(=S)C(c1ccc(Cl)cc1)N(C(C(=O)OC)c1ccc(Cl)cc1)C2=O` (configuration not stated)?
Answer: IC50 (SAOS-2): 12.4 µM; IC50 (U2OS [1]): 91.2 µM; Ki [2]: 1.02 µM

Question: With `COC(=O)C(c1ccc(Cl)cc1)N1C(=O)c2ccc(NCC(C)C)cc2NC(=S)C1c1ccc(Cl)cc1` (configuration not stated) as the compound, how does the IC50 (SAOS-2) read?
Answer: 15.7 µM

Question: What about the IC50 (U2OS [1]) of the same compound?
Answer: > 100 µM

Question: And the Ki [2]?
Answer: 0.32 µM

Question: How did the IC50 (SAOS-2) turn out when `COC(=O)C(c1ccc(Cl)cc1)N1C(=O)c2ccc(NCC3CC3)cc2NC(=S)C1c1ccc(Cl)cc1` (configuration not stated) was run?
Answer: 19 µM

Question: What about the IC50 (U2OS [1]) of the same compound?
Answer: > 100 µM

Question: What about the Ki [2] of the same compound?
Answer: 3.43 µM

Question: Which IC50 (SAOS-2) does the source give for `COC(=O)C(c1ccc(Cl)cc1)N1C(=O)c2ccc(NCc3ccc(C(F)(F)F)cc3)cc2NC(=S)C1c1ccc(Cl)cc1` (configuration not stated) here?
Answer: 2.87 µM

Question: What about the IC50 (U2OS [1]) of the same compound?
Answer: 1.06 µM

Question: What about the “Ratio IC50” value (U2OS [3]) of the same compound?
Answer: 23

Question: What about the Ki [2] of the same compound?
Answer: 5.34 µM

Question: What does the source list for `COC(=O)C(c1ccc(Cl)cc1)N1C(=O)c2ccc(NCc3ccco3)cc2NC(=S)C1c1ccc(Cl)cc1` (configuration not stated)?
Answer: IC50 (SAOS-2): 11.3 µM; IC50 (U2OS [1]): 48.5 µM; Ki [2]: 43.1 µM

Question: `COC(=O)C(c1ccc(Cl)cc1)N1C(=O)c2ccc(NCc3ccc(Br)cc3)cc2NC(=S)C1c1ccc(Cl)cc1` (configuration not stated) was tested. Which IC50 (SAOS-2) did it give?
Answer: 13.8 µM

Question: And the IC50 (U2OS [1])?
Answer: 14.7 µM

Question: What about the Ki [2] of the same compound?
Answer: > 100 µM

Question: With `COC(=O)C(c1ccc(Cl)cc1)N1C(=O)c2ccc(NCc3ccc(OC)cc3)cc2NC(=S)C1c1ccc(Cl)cc1` (configuration not stated) as the compound, how does the IC50 (SAOS-2) read?
Answer: 88.1 µM

Question: What about the IC50 (U2OS [1]) of the same compound?
Answer: > 100 µM

Question: What about the Ki [2] of the same compound?
Answer: > 100 µM

Question: How did the IC50 (SAOS-2) turn out when `COC(=O)C(c1ccc(Cl)cc1)N1C(=O)c2ccccc2NC(=S)C1c1ccc(Cl)cc1` (configuration not stated) was run?
Answer: 6.55 µM

Question: What about the IC50 (U2OS [1]) of the same compound?
Answer: 13.7 µM

Question: What about the Ki [2] of the same compound?
Answer: 0.52 µM

Question: How did the IC50 (SAOS-2) turn out when `COC(=O)C(c1ccc(Cl)cc1)N1C(=O)c2ccc(NCc3ccsc3)cc2NC(=S)C1c1ccc(Cl)cc1` (configuration not stated) was run?
Answer: 3.37 µM

Question: What about the IC50 (U2OS [1]) of the same compound?
Answer: > 100 µM

Question: What about the Ki [2] of the same compound?
Answer: > 100 µM

Source: ChEMBL document CHEMBL1909543, “Synthesis and biological evaluation of thio-benzodiazepines as novel small molecule inhibitors of the p53-MDM2 protein-protein interaction” (Eur J Med Chem, 2011)
